Experimental data: paper PMC5903480 (Drug Design, Development and Therapy, 2018)

Experiments:
[1] = Tolerability: adverse events in healthy male volunteers; type: in vivo, human; conditions: multiple oral doses over 10 days, healthy male subjects
Summary of the method: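 Healthy Korean men took the single or combined drugs once daily for 10 days in a 3-period crossover. Monitoring ran throughout and covered vital signs, 12-lead ECG, hematology, blood chemistry, urinalysis and physical examinations. AEs were recorded by symptom, duration, intensity, drug relationship, outcome and seriousness. Counts are subjects (events); frequencies were compared by Fisher's exact test.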

[2] = healthy subjects, 7 day-dosing, coadministration with rosuvastatin; cited from earlier work
[3] = system: LDL-C; conditions: ezetimibe administered with atorvastatin; cited from earlier work
[4] = single-dose 20 mg ezetimibe; cited from earlier work
[5] = system: plasma cholesterol; conditions: in humans; cited from earlier work
[6] = Steady-state plasma pharmacokinetics of free and total ezetimibe; type: in vivo, human
Summary of the method: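 Ezetimibe 10 mg was given orally once daily for 10 days, alone or with rosuvastatin 20 mg, fasted, in a crossover. EDTA plasma was sampled 0–72 h after the day-10 dose. LC-MS/MS (ezetimibe-d4 internal standard) measured free and total (free plus glucuronide) ezetimibe; LLOQ was 0.2 and 0.5 ng/mL. Analysis was non-compartmental on actual times, with t1/2 as ln(2)/λz. Log-transformed Cmax,ss and AUCτ,ss were compared by ANOVA as geometric mean ratios with 90% CI.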

[7] = system: LDL-C; conditions: volunteers with hypercholesterolemia, n=8 per group, ezetimibe 10 mg; cited from earlier work
[8] = system: cholesterol absorption; conditions: rat model; cited from earlier work

Compound | tolerability [1] | 90% CI of AUCmax,ss ratio of free ezetimibe on coadministration [2] | 90% CI of Cmax,ss ratio of free ezetimibe on coadministration [2] | additional reductions in LDL-C levels [3] | AEs and physical examinations [4] | Cmax,ss of free ezetimibe [4] | reduction of plasma cholesterol [5] | amount of free ezetimibe in the body ([6]; relative to conjugate/total ezetimibe) | 90% CI of geometric mean ratio for Cmax,ss of free ezetimibe ([6]; single versus combination treatment, exception to 0.80–1.25) | subjects achieving a 35%–50% reduction of LDL-C [7] | cholesterol absorption inhibiting activity (relative potency) [8]
O=C1[C@H](CC[C@H](O)c2ccc(F)cc2)[C@@H](c2ccc(O)cc2)N1c1ccc(F)cc1 [Ezetimibe] | well tolerated | 1.094–1.341 | 0.994–1.285 | 12%–19% | no AEs or clinically significant changes | 5.2 ng/mL | 15%–20% | < 8% | 1.038–1.346 | 1 of 8 | –
CC(C)c1nc(N(C)S(C)(=O)=O)nc(-c2ccc(F)cc2)c1/C=C/[C@@H](O)C[C@@H](O)CC(=O)O [Rosuvastatin] | well tolerated | – | – | – | – | – | – | – | – | – | –
O=C(O)[C@H]1O[C@@H](Oc2ccc([C@@H]3[C@@H](CC[C@H](O)c4ccc(F)cc4)C(=O)N3c3ccc(F)cc3)cc2)[C@H](O)[C@@H](O)[C@@H]1O [ezetimibe glucuronide] | – | – | – | – | – | – | – | – | – | – | more potent than ezetimibe
